From ChEMBL document CHEMBL4837234, “"Clicking" fragment leads to novel dual-binding cholinesterase inhibitors” (Bioorg Med Chem, 2021)
The source made the active and inactive calls. The rule behind the calls is not given here.

Tests used:
[1] = target: T1, Acetylcholinesterase (Homo sapiens, UniProt P22303); test: Inhibition of human erythrocyte AChE using acetylthiocholine iodide as substrate incubated for 25 mins by DTNB reagent based Ellman's method; assay type: tissue-based
[2] = target: T2, Cholinesterase (Homo sapiens, UniProt P06276); test: Inhibition of human serum BuChe using butyrylthiocholine iodide as substrate incubated for 25 mins by DTNB reagent based Ellman's method; assay type: cell-free
T2 sequence (P06276 whole entry): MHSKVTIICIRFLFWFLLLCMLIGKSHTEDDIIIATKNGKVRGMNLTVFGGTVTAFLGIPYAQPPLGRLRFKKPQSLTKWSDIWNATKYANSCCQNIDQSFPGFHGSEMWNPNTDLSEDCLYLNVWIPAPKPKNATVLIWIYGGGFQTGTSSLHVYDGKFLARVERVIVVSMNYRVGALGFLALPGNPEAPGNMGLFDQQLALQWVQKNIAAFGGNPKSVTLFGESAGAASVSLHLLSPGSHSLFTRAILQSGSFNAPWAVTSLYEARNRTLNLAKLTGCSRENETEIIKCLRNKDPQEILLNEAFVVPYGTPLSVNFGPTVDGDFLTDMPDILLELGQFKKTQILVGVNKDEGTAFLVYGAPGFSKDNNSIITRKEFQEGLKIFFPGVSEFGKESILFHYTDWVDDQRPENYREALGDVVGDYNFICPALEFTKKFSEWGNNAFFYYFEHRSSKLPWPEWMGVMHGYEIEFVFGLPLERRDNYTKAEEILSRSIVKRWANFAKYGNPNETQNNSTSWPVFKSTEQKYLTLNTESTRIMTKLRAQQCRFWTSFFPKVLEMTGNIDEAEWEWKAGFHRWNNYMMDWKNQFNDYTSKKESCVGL
Method in brief: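 Compound (Tween 80/EtOH stock, final dilutions in pH 8.0 phosphate buffer) preincubated with enzyme 30 min at room temperature, then substrate 0.5 mM plus DTNB, 25 min, 37 °C; yellow anion read spectrophotometrically. Triplicate, three occasions; IC50 from % activity vs log concentration.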

[3] = target: T1, Acetylcholinesterase; test: Mixed type inhibition of human erythrocyte AChE assessed as decrease in Vmax at 3.3 to 9.9 nM using varying level of acetylthiocholine iodide as substrate by Lineweaver-Burk plot analysis; assay type: tissue-based; conditions: dose 3.3-9.9 nM
Method in brief: (§1)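 hAChE from human erythrocytes, washed in saline and lysed in 0.1 M Na₃PO₄ pH 7.4 with 0.5% Triton-X, then diluted. Ellman set-up (30 min room-temperature preincubation, then 37 °C with DTNB 1.2 mM) using substrate 0.25, 0.5, 1 and 2 mM and inhibitor 3.3 and 9.9 nM. Vmax and Km by nonlinear regression of substrate–velocity curves; Lineweaver–Burk by linear regression.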

[4] = target: T1, Acetylcholinesterase; test: Mixed type inhibition of human erythrocyte AChE assessed as increase in Km at 3.3 to 9.9 nM using varying level of acetylthiocholine iodide as substrate by Lineweaver-Burk plot analysis; assay type: tissue-based; conditions: dose 3.3-9.9 nM; method in brief: as §1
[5] = target: T2, Cholinesterase; test: Mixed type inhibition of human serum BuChe assessed as decrease in Vmax at 89 to 267 nM using varying level of butyrylthiocholine iodide as substrate by Lineweaver-Burk plot analysis; assay type: cell-free; conditions: dose 89-267 nM
Method in brief: (§2)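 hBChE from human plasma diluted 1:125 in 0.1 M Na₃PO₄ pH 7.4. Ellman set-up (30 min room-temperature preincubation, then 37 °C with DTNB 1.2 mM) with substrate 0.25, 0.5, 1 and 2 mM and inhibitor 89 and 267 nM. Vmax and Km from nonlinear regression of substrate–velocity curves; Lineweaver–Burk plots by linear regression.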

[6] = target: T2, Cholinesterase; test: Mixed type inhibition of human serum BuChe assessed as increase in Km at 89 to 267 nM using varying level of butyrylthiocholine iodide as substrate by Lineweaver-Burk plot analysis; assay type: cell-free; conditions: dose 89-267 nM; method in brief: as §2

T1 sequence (P22303 whole entry): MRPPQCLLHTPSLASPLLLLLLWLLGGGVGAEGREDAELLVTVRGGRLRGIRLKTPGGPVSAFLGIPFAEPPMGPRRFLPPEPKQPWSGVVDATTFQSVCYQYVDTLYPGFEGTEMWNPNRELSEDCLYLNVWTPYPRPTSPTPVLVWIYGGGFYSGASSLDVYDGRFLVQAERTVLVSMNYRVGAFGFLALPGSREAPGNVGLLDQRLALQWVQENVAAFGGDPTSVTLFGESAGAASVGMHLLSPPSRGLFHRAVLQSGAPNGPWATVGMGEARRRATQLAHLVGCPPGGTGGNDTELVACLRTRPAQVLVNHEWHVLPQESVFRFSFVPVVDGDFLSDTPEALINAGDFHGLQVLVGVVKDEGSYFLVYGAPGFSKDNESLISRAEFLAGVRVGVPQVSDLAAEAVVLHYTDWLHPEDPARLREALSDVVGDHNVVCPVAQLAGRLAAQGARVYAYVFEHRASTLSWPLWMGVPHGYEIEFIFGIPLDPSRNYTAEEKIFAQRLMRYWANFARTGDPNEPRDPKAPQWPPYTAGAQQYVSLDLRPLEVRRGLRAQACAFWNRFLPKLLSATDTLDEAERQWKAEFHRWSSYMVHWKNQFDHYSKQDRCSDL

SMILES | IC50 [1] | IC50 [2] | inhibition [3] | inhibition [4] | inhibition [5] | inhibition [6]
COc1ccc2[nH]cc(CCNC(=O)CCCCn3cc(CN4CC[C@@]56C=C[C@H](O)C[C@@H]5Oc5c(OC)ccc(c56)C4)nn3)c2c1 | 1000 nM | 2020 nM | – | – | – | –
COc1ccc2[nH]c(CCNC(=O)CCCn3cc(CCCCN4CCc5cc(OC)c(OC)cc5C4CCCN4C(=O)c5ccccc5C4=O)nn3)cc2c1 (stereo unspecified) | 159000 nM | 4600 nM | – | – | – | –
COc1ccc2[nH]cc(CCNC(=O)Cn3cc(CCCCN(C)CCCC4c5cc(OC)c(OC)cc5CCN4C)nn3)c2c1 (stereo unspecified) | 2200 nM | 1600 nM | – | – | – | –
COc1ccc2[nH]cc(CCNC(=O)Cn3cc(CN4CCc5cc(OC)c(OC)cc5C4CCCN4C(=O)c5ccccc5C4=O)nn3)c2c1 (stereo unspecified) | 39900 nM | 26200 nM | – | – | – | –
COc1ccc2[nH]cc(CCNC(=O)CCCCn3cc(CCCCN4CC[C@@]56C=C[C@H](O)C[C@@H]5Oc5c(OC)ccc(c56)C4)nn3)c2c1 | 18 nM | 963 nM | – | – | – | –
COc1ccc2[nH]c(CCNC(=O)Cn3cc(CCCCN4CCc5cc(OC)c(OC)cc5C4CCCN4C(=O)c5ccccc5C4=O)nn3)cc2c1 (stereo unspecified) | 174000 nM | 57200 nM | – | – | – | –
COc1ccc2c3c1O[C@H]1C[C@@H](O)C=C[C@@]31CCN(CCCCc1cn(CCCCC(=O)NCCc3c[nH]c4ccccc34)nn1)C2 | 31 nM | 1290 nM | – | – | – | –
COc1ccc2[nH]cc(CCNC(=O)Cn3cc(CCCCN4CC[C@@]56C=C[C@H](O)C[C@@H]5Oc5c(OC)ccc(c56)C4)nn3)c2c1 | 23 nM | 554 nM | – | – | – | –
COc1ccc2[nH]cc(CCNC(=O)Cn3cc(CN4CC[C@@]56C=C[C@H](O)C[C@@H]5Oc5c(OC)ccc(c56)C4)nn3)c2c1 | 5410 nM | 8840 nM | – | – | – | –
COc1ccc2c3c1O[C@H]1C[C@@H](O)C=C[C@@]31CCN(CCCCc1cn(CC(=O)NCCc3c[nH]c4ccccc34)nn1)C2 | 138 nM | 907 nM | – | – | – | –
COc1ccc2c3c1O[C@H]1C[C@@H](O)C=C[C@@]31CCN(CCCCc1cn(CCCC(=O)NCCc3c[nH]c4ccccc34)nn1)C2 | 120 nM | 209 nM | Active | Active | Active | Active
